Results from ChEMBL document CHEMBL1129346, “First examples of peptidomimetic inhibitors of interleukin-1 beta converting enzyme” (J Med Chem, 1996).

Key:
Caspase-1 (Homo sapiens) [1] = biological target: T1, Caspase-1 (Homo sapiens) (UniProt P29466); assay: Second order rate constant of inactivation for compound was measured against Interleukin-1-beta converting enzyme partially purified from THP-1 cells
T1 sequence (whole entry): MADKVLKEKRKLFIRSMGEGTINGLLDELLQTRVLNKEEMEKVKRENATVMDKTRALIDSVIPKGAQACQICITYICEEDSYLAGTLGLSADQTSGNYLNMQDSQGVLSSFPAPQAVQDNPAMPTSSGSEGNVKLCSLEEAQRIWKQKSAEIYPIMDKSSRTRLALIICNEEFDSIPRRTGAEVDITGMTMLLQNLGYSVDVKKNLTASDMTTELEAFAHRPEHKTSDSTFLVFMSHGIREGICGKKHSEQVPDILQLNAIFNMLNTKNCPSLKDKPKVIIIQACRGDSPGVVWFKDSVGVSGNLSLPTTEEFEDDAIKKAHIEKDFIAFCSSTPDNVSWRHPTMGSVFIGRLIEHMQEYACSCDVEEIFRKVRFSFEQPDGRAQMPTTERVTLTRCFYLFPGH
Procedure, shortened: (§1)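 ICE was partially purified from THP-1 cells by DEAE-Sephacel and Sephadex G-75 steps. Fluorescence progress curves were recorded at 37 °C over 30 min, and the nonlinear curves were analysed by the Tian–Tsou method. Standard error was <10%.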

Caspase-1 (Homo sapiens) [2] = biological target: T1, Caspase-1 (Homo sapiens); assay: The binding affinity of compound was measured against Interleukin-1-beta converting enzyme in monocytic cells; type: cell-based
Procedure, shortened: as §1, with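 “steps. The assay buffer was 10 mM HEPES pH 7.5 with 25% glycerol and 1 mM DTT, and the substrate was 10 μM Suc-Tyr-Val-Ala-Asp-AMC.” for “steps.”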

k obs / 1 (Caspase-1 (Homo sapiens) [1]) [M⁻¹ s⁻¹]	k obs / 1 (Caspase-1 (Homo sapiens) [2]) [M⁻¹ s⁻¹]	Compound
90000	–	O=C(O)C[C@H](NC(=O)Cn1c(-c2ccc(F)cc2)ncc(NS(=O)(=O)c2ccccc2)c1=O)C(=O)COC(=O)c1c(Cl)cccc1Cl
36000	–	Nc1cnc(-c2ccc(F)cc2)n(CC(=O)N[C@@H](CC(=O)O)C(=O)COC(=O)c2c(Cl)cccc2Cl)c1=O
148000	–	O=C(O)C[C@H](NC(=O)Cn1c(-c2ccc(F)cc2)ncc(NC(=O)NCc2ccccc2)c1=O)C(=O)COC(=O)c1c(Cl)cccc1Cl
–	157000	O=C(O)C[C@H](NC(=O)Cn1c(-c2ccc(F)cc2)ncc(NC(=O)OCc2ccccc2)c1=O)C(=O)COc1cc(C(F)(F)F)nn1-c1ccccc1
268000	–	O=C(O)C[C@H](NC(=O)Cn1c(-c2ccc(F)cc2)ncc(NC(=O)OCc2ccccc2)c1=O)C(=O)COC(=O)c1c(Cl)cccc1Cl
145000	–	O=C(O)C[C@H](NC(=O)Cn1c(-c2cccnc2)ncc(NC(=O)OCc2ccccc2)c1=O)C(=O)COc1cc(C(F)(F)F)nn1-c1ccccc1
46000	–	O=C(O)C[C@H](NC(=O)Cn1c(-c2ccc(F)cc2)ncc(NC(=O)c2ccco2)c1=O)C(=O)COC(=O)c1c(Cl)cccc1Cl
90000	–	CN(C)CCCCCC(=O)Nc1cnc(-c2ccc(F)cc2)n(CC(=O)N[C@@H](CC(=O)O)C(=O)COC(=O)c2c(Cl)cccc2Cl)c1=O
432000	–	CC(C)[C@H](NC(=O)OCc1ccccc1)C(=O)N[C@@H](C)C(=O)N[C@@H](CC(=O)O)C(=O)COC(=O)c1c(Cl)cccc1Cl
95000	–	Cc1ncc(NC(=O)OCc2ccccc2)c(=O)n1CC(=O)N[C@@H](CC(=O)O)C(=O)COc1cc(C(F)(F)F)nn1-c1ccccc1
–	145000	O=C(O)C[C@H](NC(=O)Cn1c(-c2ccc(F)cc2)ncc(NC(=O)OCc2ccccc2)c1=O)C(=O)COP(=O)(c1ccccc1)c1ccccc1
